# Source: ChEMBL document CHEMBL1132495, “Alpha(2) adrenoceptor agonists as potential analgesic agents. 1. (Imidazolylmethyl)oxazoles and -thiazoles” (J Med Chem, 1999)
# How the values were obtained:
# Mus musculus [1] = species: Mus musculus; assay: Mouse Acetylcholine-induced Abdominal Irritant Test activity (MAIT); format: functional; conditions: Abdomen
# In short: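 Male CD-1 mice, 18-24 g, fed ad libitum until testing. Compound or vehicle given orally by gavage; at set intervals afterwards, acetylcholine bromide 5.5 mg/kg i.p. Mice observed in bell jars for a single abdominal response; % antinociception per dose taken from responder counts. ED50 with 95% confidence limits by Litchfield-Wilcoxon probit analysis, including a chi-square test for linearity.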
# [2] = target: T1, Adrenergic receptor alpha-2 (Rattus norvegicus, UniProt P22086+P19328+P22909); assay: In vitro binding affinity against alpha-2 adrenergic receptor in rat
# T1 sequence (P22086 whole entry): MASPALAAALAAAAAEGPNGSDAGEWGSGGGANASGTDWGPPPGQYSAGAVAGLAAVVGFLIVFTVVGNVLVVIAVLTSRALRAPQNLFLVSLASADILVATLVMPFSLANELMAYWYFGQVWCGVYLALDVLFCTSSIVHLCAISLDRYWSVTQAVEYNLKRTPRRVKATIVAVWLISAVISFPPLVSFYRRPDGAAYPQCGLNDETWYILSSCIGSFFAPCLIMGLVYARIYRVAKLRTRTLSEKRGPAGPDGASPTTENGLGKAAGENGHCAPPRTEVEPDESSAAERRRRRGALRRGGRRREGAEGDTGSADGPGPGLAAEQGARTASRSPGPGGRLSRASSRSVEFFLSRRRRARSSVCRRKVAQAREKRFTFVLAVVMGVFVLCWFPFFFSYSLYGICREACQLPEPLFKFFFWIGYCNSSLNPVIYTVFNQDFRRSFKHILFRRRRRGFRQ
# T1 sequence (P19328 whole entry): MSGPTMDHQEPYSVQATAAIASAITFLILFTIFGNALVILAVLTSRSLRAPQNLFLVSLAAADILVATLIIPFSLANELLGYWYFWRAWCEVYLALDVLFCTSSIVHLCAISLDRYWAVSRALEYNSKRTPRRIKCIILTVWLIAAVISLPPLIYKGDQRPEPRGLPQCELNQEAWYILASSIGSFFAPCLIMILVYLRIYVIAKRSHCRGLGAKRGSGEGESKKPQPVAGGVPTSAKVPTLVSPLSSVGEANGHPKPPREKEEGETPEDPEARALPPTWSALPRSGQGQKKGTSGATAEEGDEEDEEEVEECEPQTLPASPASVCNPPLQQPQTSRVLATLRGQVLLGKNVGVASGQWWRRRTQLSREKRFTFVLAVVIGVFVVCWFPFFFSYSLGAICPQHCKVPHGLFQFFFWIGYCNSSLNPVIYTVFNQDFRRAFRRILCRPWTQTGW
# T1 sequence (P22909 whole entry): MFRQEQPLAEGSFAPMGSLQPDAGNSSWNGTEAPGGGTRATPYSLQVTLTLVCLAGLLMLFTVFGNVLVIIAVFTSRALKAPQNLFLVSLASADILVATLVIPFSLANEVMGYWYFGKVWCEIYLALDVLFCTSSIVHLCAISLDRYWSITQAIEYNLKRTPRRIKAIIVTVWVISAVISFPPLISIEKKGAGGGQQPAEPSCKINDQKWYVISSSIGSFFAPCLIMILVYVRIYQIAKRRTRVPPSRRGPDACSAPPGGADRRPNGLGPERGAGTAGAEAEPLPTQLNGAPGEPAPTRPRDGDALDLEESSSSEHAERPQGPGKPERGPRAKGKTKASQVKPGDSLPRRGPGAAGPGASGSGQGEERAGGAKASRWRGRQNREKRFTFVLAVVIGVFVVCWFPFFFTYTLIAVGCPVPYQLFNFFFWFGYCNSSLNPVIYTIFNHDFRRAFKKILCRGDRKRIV
# In short: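 Rat cortex synaptic membranes (male Wistar rats, 150-250 g; homogenized in HEPES-sucrose, spun at 1000g then 42000g, pellet washed in 3 mM K phosphate pH 7.5 with 30 min 25 °C preincubation). Displacement of [3H]p-aminoclonidine (0.1 nM), 20 min at 25 °C; filtration, scintillation counting. 8-10 concentrations in triplicate; Ki from single-site fit, nonspecific binding as fitted parameter.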
# Mus musculus [3] = species: Mus musculus; assay: Mouse Acetylcholine-induced Abdominal Irritant Test activity(MAIT) of the compound.; conditions: Abdomen
Compound,ED50 (Mus musculus [1]),Ki [2],ED50 (Mus musculus [3])
CCc1nc(Cc2c[nH]cn2)sc1C,> 30 mg/kg,18 nM,
CCc1sc(C)nc1Cc1c[nH]cn1,2.3 mg/kg,10 nM,
CCc1nc(CC)c(Cc2c[nH]cn2)s1,> 30 mg/kg,23 nM,
CCc1nc(C(C)c2c[nH]cn2)c(CC)s1 (centres undefined),16 mg/kg,407 nM,
CC(C)c1nc(Cc2c[nH]cn2)c(C(C)C)o1,6.9 mg/kg,714 nM,
CCc1nc(Cc2c[nH]cn2)c(C)s1,> 30 mg/kg,57 nM,
CCc1nc(Cc2c[nH]cn2)c(CC)o1,2.8 mg/kg,58 nM,
CCc1nc(Cc2cn[nH]n2)c(CC)s1,> 30 mg/kg,> 1000 nM,
CCc1nc(CC)c(C(C)c2c[nH]cn2)s1 (centres undefined),> 30 mg/kg,97 nM,
CCc1nc(Cc2ncc[nH]2)c(CC)s1,> 30 mg/kg,> 1000 nM,
CCc1nc(Cc2nc[nH]n2)c(CC)s1,> 30 mg/kg,> 1000 nM,
CCc1sc(Cc2c[nH]cn2)nc1C,2.8 mg/kg,18 nM,
CCc1csc(Cc2c[nH]cn2)n1,> 30 mg/kg,36 nM,
CCc1nc(Cc2c[nH]cn2)sc1CC,> 30 mg/kg,86 nM,
Cc1nc(Cc2c[nH]cn2)c(C)o1,> 30 mg/kg,> 1000 nM,
Cc1nc(C)c(C(c2ccccc2)c2c[nH]cn2)s1 (centres undefined),> 30 mg/kg,269 nM,
Cc1nc(Cc2c[nH]cn2)c(C)s1,> 30 mg/kg,38 nM,
CCc1nc(Cc2c[nH]cn2)c(C(C)C)s1,25.3 mg/kg,235 nM,

Compound,ED50 (Mus musculus [1]),Ki [2],ED50 (Mus musculus [3])
c1nc(Cc2nc3c(s2)CCC3)c[nH]1,> 30 mg/kg,28 nM,
CCc1cnc(Cc2c[nH]cn2)s1,> 30 mg/kg,381 nM,
c1ccc2sc(Cc3c[nH]cn3)nc2c1,> 30 mg/kg,18 nM,
c1nc(Cc2nc3c(s2)CCCC3)c[nH]1,> 30 mg/kg,110 nM,
CCc1sc(C(C)C)nc1Cc1c[nH]cn1,7.5 mg/kg,28 nM,
CCCCc1nc(Cc2c[nH]cn2)c(CCCC)s1,> 30 mg/kg,35 nM,
CCc1sc(C(F)(F)F)nc1Cc1c[nH]cn1,20.3 mg/kg,320 nM,
CCCc1nc(Cc2c[nH]cn2)c(CCC)s1,30 mg/kg,97 nM,
Cc1nc(Cc2c[nH]cn2)sc1C,1.7 mg/kg,11 nM,
Cc1nc(C)c(Cc2c[nH]cn2)s1,1 mg/kg,8 nM,
CCc1nc(Cc2c[nH]cn2)c(CC)s1,1.8 mg/kg,17 nM,
CCc1nc(C(Cc2ccccc2)c2c[nH]cn2)c(CC)s1 (centres undefined),> 30 mg/kg,37 nM,
CCc1sc(-c2ccccc2)nc1Cc1c[nH]cn1,15 mg/kg,13 nM,
Cc1nc(C)c(C(C)c2c[nH]cn2)s1 (centres undefined),> 30 mg/kg,60 nM,
CC(C)c1nc(Cc2c[nH]cn2)c(C(C)C)s1,23.8 mg/kg,285 nM,
"Cc1cccc(C(C)c2c[nH]cn2)c1C (single isomer, unassigned) [DEXMEDETOMIDINE]",,0.015 nM,0.09 mg/kg
CCc1nc(Cc2[nH]cnc2C)c(CC)s1 [ENTRY 68 A],,53 nM,
